This is an account of results in article PMC6570502 (Chembiochem : a European journal of chemical biology, 2019).

For assay [1], the target named is T1, KDM4A N198A mutant (Homo sapiens, UniProt O75164, N198A).
T1 sequence (O75164 1-1064 N198A): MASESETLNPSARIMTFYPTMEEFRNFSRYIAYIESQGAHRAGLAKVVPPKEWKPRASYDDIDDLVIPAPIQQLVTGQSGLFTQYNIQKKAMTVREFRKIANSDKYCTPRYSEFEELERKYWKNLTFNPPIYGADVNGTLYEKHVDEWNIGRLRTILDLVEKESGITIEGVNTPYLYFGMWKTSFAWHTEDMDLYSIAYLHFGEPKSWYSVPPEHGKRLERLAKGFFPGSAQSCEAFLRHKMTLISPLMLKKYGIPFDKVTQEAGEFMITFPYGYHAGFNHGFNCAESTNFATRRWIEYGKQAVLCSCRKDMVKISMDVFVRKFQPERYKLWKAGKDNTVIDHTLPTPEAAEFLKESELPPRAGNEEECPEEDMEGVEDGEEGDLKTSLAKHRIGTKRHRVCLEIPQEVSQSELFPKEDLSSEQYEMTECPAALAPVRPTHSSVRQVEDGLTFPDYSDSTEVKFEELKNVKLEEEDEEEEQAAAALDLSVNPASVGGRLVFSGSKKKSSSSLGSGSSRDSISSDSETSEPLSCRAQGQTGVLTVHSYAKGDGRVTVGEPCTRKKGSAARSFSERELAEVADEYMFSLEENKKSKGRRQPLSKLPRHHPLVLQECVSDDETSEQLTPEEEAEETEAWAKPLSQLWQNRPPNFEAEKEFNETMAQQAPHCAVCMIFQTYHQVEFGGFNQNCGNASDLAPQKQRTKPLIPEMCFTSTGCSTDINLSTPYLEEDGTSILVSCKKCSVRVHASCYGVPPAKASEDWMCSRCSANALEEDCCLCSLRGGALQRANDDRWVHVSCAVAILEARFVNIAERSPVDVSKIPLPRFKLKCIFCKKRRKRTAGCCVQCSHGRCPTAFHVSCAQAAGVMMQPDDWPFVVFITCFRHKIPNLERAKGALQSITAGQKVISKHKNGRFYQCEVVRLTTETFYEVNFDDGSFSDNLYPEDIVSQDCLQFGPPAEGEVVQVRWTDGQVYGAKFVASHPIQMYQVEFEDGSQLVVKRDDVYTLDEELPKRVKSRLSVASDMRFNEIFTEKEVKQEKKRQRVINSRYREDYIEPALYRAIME
As to the kind of experiment: MALDI demethylase assay, H3K9me3 substrate peptide, N198A mutant. The assay is classed as biochemical.

Assay [2] has as its target T2, KDM4A S288A mutant (Homo sapiens, UniProt O75164, S288A).
T2 sequence (O75164 1-1064 S288A): T1 sequence (O75164 1-1064 N198A) with A198N, S288A
In words: MALDI demethylase assay, H3K9me3 substrate peptide, S288A mutant. It is filed as biochemical. Put shortly:
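KDM4A mutant demethylation of H3K9me3 peptide, read by MALDI-MS and expressed as % inhibition of demethylase activity, with wild type and the four active-site mutants run under the same conditions. The 2KG cofactor was cut from the 1 mM of the initial activity assay to 50 μM, about 3–4-fold above the enzymes' 2KG KM. KM came from an FDH/NAD+-coupled NADH fluorescence assay.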

Assay [3] deals with 2KG-dependent enzymes. Conditions: broad-spectrum inhibitors of 2KG-dependent enzymes; cited from earlier work.
Setting [4] is: scaffold test under the optimized assay conditions (50 μM 2KG), Figure S7.
Where [5] appears, read: 100 μM compound, 50 μM 2KG, MALDI-MS.

Positions count from the first letter of the chain named.

As to `O=C(O)c1ccc(O)c2ncccc12` [IOX1, 5-carboxy-8-hydroxyquinone], the “inhibition of demethylase activity” value in assay [1] (setting [4]) and in assay [2] (setting [4]) was “inhibited” throughout. Moreover, the IC50 entry in assay [3] is reported as “micromolar range”.
For the compound `O=C(O)CNC(=O)C(=O)O` [compound 2, N-oxalylglycine], the “inhibition of demethylase activity” value in assay [1] (setting [5]) is “significantly inhibited”; in assay [1] (setting [4]), “inhibited”; in assay [2] (setting [5]), “significantly inhibited”; in assay [2] (setting [4]) it was “inhibited”. For the same compound, the IC50 entry in assay [3] is “micromolar range”.
